Here are results for six compounds from PMC4339263 (Health physics, 2015).

Where “and” joins values, the source holds several entries; their conditions need not be identical. Equal entries are not always repeated. Where two headings read alike, the source gives them in different places.

Series [1] can be described thus: Ionization. The format is physicochemical. Particulars: 5 mM ligand in 0.15 M KCl. The method in brief: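 The free ligand was titrated with acid and then with base. After each addition it was equilibrated for 30 s, and pH was then read on a glass electrode with an Ag/AgCl reference. Ligand integrity was checked afterwards by HPLC with charged aerosol detection. Constants were calculated from three replicates.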

A short description of series [2]: Solvent extraction study of the Am. The format is binding. Particulars: for calculated formation constant (log K) of the ^241Am-ligand complex: calculated from lg β^cond and pKa values; for conditional stability constant (lg β^cond) of the ^241Am complex: pH 1.3, I = 0.1 M NaCl, 25°C, 0.1 M HDEHP in dodecane. The essentials: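 Tracer ^241Am (16.7 MBq L-1) was partitioned between the organic and aqueous phases, with ligand at 0.05–100 µM in the aqueous phase. Samples were vortexed, shaken for 60 min, and centrifuged (10,000×g, 10 min). Both phases were gamma-counted (40–80 keV window), in triplicate. D0 came from a ligand-free aqueous phase. lg β^cond was obtained from a linear fit of […] against ligand concentration, and formation constants were then derived using the pKa values.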

Series [3] in a line: Competitive binding of ^241Am in rat plasma. To be noted: 3 nM ^241Am nitrate, 37°C; for logistic equation parameter a (slope) / logistic equation parameter b (inflection point) / logistic equation parameter c (asymptote, fraction of bound ^241Am): estimate ± 95% conf. interval. The essentials: (§1)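 Ligand stocks were in 10 mM sodium phosphate, pH 7.4, and added to plasma at 0.5–750 µM final, with ^241Am nitrate (stock in 1 M HCl). Samples were incubated at 37°C with mild agitation, then protein-bound Am was removed on a 3K ultrafilter (14,000×g, 30 min). Ligand-bound and cationic Am in the filtrate were separated on strong cation-exchange spin columns, and each fraction was gamma-counted (40–80 keV). Bound fraction was fitted against log concentration by logistic Gauss-Newton regression, and EC50 was taken at half of the asymptote.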

The nature of series [4]: Competitive binding of ^241Am in beagle plasma. To be noted: 3 nM ^241Am nitrate, 37°C; for logistic equation parameter a (slope) / logistic equation parameter b (inflection point) / logistic equation parameter c (asymptote, fraction of bound ^241Am): estimate ± 95% conf. interval. The method in brief: as §1
The nature of series [5]: Competitive binding of ^241Am in human plasma. Particulars: for EC50 / EC90 / logistic equation parameter a (slope) / logistic equation parameter b (inflection point) / logistic equation parameter c (asymptote, fraction of bound ^241Am): human plasma, 3 nM ^241Am nitrate, 37°C; for logistic equation parameter a (slope) / logistic equation parameter b (inflection point) / logistic equation parameter c (asymptote, fraction of bound ^241Am): estimate ± 95% conf. interval. The essentials: as §1

Series [6] can be described thus: Pharmacokinetics of C2E2 in beagle dogs. It counts as in vivo. The essentials:
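Dogs were 8–10 months old and weighed 10.1–12.0 kg. They were fasted overnight and dosed by gavage (12.05 mg mL-1 solution), with food returned about 2 h later. Jugular blood was drawn pre-dose and at 0.5–24 h into fluoride/oxalate tubes. Plasma was acidified with 20% formic acid and stored at –80 °C. Analysis was by LC/MS/MS with ^13C internal standards; the acid metabolite was measured as its Fe(III) complex in negative-ion mode. Data were fitted to a two-compartment model.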

The format of series [7] is in vivo, beagle. Particulars: beagles, 100 mg kg^−1 oral C2E2.
The conditions of series [8]: reported for DTPA; cited from earlier work.
The conditions of series [9]: oral; ref Volf, 1984; cited from earlier work.
The conditions of series [10]: ref Martell, 1982; cited from earlier work.
For series [11] the following is noted: cited from earlier work; for stability constant (log K) of the americium complex: ref Ansoborlo et al., 2007.
Setting [12] is: 100 mg kg^−1 oral, two-compartment model.

What is called EC50 is the concentration giving half of the maximal effect. A higher EC50 goes with a less potent agent. A word on the EC90: it is the concentration at which the effect reaches the 90% level. A higher EC90 goes with a need for much substance. With `CCOC(=O)CN(CCN(CCN(CC(=O)O)CC(=O)O)CC(=O)O)CC(=O)O` [C2E1, monoethyl ester of DTPA], in series [1], the pKa1 is 9.63 ± 0.03, the pKa2 is reported as 6.35 ± 0.38, the pKa3 is 2.99 ± 0.05 and the pKa4 came to 1.72 ± 1.5. In addition, in [1], the pKa5 worked out at 1.18 ± 0.45, the pKa6 is given as less than 1.5 and the pKa7 was less than 1.5. In [2], the “calculated formation constant (log K) of the ^241Am-ligand complex” value (“calculated formation constant (log K)” for short) is reported as 21.7 ± 0.5 and the “conditional stability constant (lg β^cond) of the ^241Am complex” value (“conditional stability constant” below) is listed as 2.46. Besides, in series [3], the EC50 turned out to be 25.5 µM, the EC90 was 60.1 µM, the “logistic equation parameter a (slope)” value was 0.06 ± 0.01 and the “logistic equation parameter b (inflection point)” value (from here on “logistic equation parameter b”) is recorded as 25.50 ± 3.36. In addition, the “logistic equation parameter c (asymptote, fraction of bound ^241Am)” value in [3] was 45.74 ± 1.51. Further, in series [4], the EC50 worked out at 2.02 µM, the 90% effect level (EC90) was put at 5.87 µM, the “logistic equation parameter a (slope)” value is listed as 0.57 ± 0.13 and the “logistic equation parameter b” value is on record as 2.02 ± 0.38. In series [4], the “logistic equation parameter c (asymptote, fraction of bound ^241Am)” value is reported as 61.69 ± 1.4. Besides, in series [5], the EC50 was determined as 5.26 µM, the 90% effect level (EC90) was put at 19 µM, the “logistic equation parameter a (slope)” value was 0.16 ± 0.03 and the “logistic equation parameter b” value was 5.26 ± 0.74. In addition, the “logistic equation parameter c (asymptote, fraction of bound ^241Am)” value in [5] is given as 55.22 ± 1.06.

In series [1], `CCOC(=O)CN(CCN(CCN(CC(=O)O)CC(=O)OCC)CC(=O)O)CC(=O)O` [C2E2, DTPA diethyl ester] returned a pKa1 of 9.40 ± 0.02, a pKa2 of 4.68 ± 0.02, a pKa3 of 3.52 ± 0.03 and a pKa4 of 1.87 ± 0.05. Further, in [1], the pKa5 worked out at 1.76 ± 0.05 and the pKa6 amounted to 1.45 ± 0.09. In addition, in series [2], the “stability of the ^241Am complex lower than that of the DTPA-^241Am complex” value is recorded as 6 log units; the “calculated formation constant (log K)” value was 19.6 and 19.6 ± 0.2; the “conditional stability constant” value is 1.36. The “strength of americium binding relative to the strongest ligand in the plasma” value in series [2] (compared with the americium-transferrin complex) is reported as “nine orders of magnitude higher”. For the same compound, in series [3], the midpoint of the response, the EC50, lay at 46.2 µM; the EC90 was 101 µM; the “logistic equation parameter a (slope)” value is recorded as 0.04 ± 0.00; the “logistic equation parameter b” value is recorded as 46.17 ± 3.43. The “logistic equation parameter c (asymptote, fraction of bound ^241Am)” value in series [3] is 54.62 ± 1.58. For the same compound, in series [4], the EC50 amounted to 4.91 µM, the EC90 is 10.8 µM, the “logistic equation parameter a (slope)” value is on record as 0.37 ± 0.02 and the “logistic equation parameter b” value was 4.91 ± 0.18. For the same compound, the “logistic equation parameter c (asymptote, fraction of bound ^241Am)” value in [4] is listed as 64.79 ± 0.50. In addition, in series [5], it took 8.87 µM to reach a half-maximal effect (EC50), the 90% effect level (EC90) was put at 18.4 µM, the “logistic equation parameter a (slope)” value is 0.23 ± 0.04 and the “logistic equation parameter b” value was 8.87 ± 0.80. The “logistic equation parameter c (asymptote, fraction of bound ^241Am)” value in series [5] is listed as 60.29 ± 1.25. Further, in series [5] (human vs dog plasma), the “difference between concentration required for chelation in humans and dogs” value is listed as “less than 2 fold”. For the same compound, the “difference between concentration required for chelation in humans and rats” value in series [5] (human vs rat plasma) was “greater than 5 fold”. The “fraction of the absorbed dose metabolized to C2E1 or DTPA” value in series [6] (100 mg kg^−1 oral) is ~ 2%. Also, in series [6] (100 mg kg^−1 oral, two males and two females), the “difference between AUC0–24 of males and females” value was “no significant difference”. Further, in series [6] (setting [12]), the “elimination half-life from the first compartment” value is 0.69 h and the “elimination half-life from the second compartment” value came out at 6.66 h. Besides, in [6] (single 100 mg kg^−1 oral gavage), the “time to peak plasma concentration after administration” value was determined as 1 h. For the same compound, in series [7], the “time plasma concentration is above the 50% maximal binding threshold” value was determined as 4.7 h.

`O=C(O)CN(CCN(CC(=O)O)CC(=O)O)CCN(CC(=O)O)CC(=O)O` [DTPA, Diethylenetriaminepentaacetic acid, reference compound]: in [2], the “calculated formation constant (log K)” value is reported as 25.4 ± 0.3 and the “conditional stability constant” value was found to be 2.70. Further, in series [3], the EC50 amounted to 5.36 µM, the EC90 is 12.4 µM, the “logistic equation parameter a (slope)” value is 0.31 ± 0.03 and the “logistic equation parameter b” value was 5.36 ± 0.43. Moreover, in series [3], the “logistic equation parameter c (asymptote, fraction of bound ^241Am)” value was 35.69 ± 0.85. In series [4], the EC50 was found to be 1.08 µM, the 90% effect level (EC90) was put at 2.25 µM, the “logistic equation parameter a (slope)” value is 1.87 ± 0.69 and the “logistic equation parameter b” value is 1.08 ± 0.18. The “logistic equation parameter c (asymptote, fraction of bound ^241Am)” value in series [4] is recorded as 54.75 ± 2.16. Moreover, in [5], the EC50 stood at 2.82 µM, the 90% effect level (EC90) was put at 5.05 µM, the “logistic equation parameter a (slope)” value is given as 0.98 ± 0.13 and the “logistic equation parameter b” value is 2.82 ± 0.30. The “logistic equation parameter c (asymptote, fraction of bound ^241Am)” value in series [5] is reported as 55.88 ± 1.40. Besides, in series [8], the pKa1 is given as 10.51 ± 0.01, the pKa2 is listed as 8.54 ± 0.02, the pKa3 was 4.31 ± 0.02 and the pKa4 is recorded as 2.55 ± 0.05. Further, in [8], the pKa5 was 1.80 ± 0.05, the pKa6 is 1.60 ± 0.15 and the pKa7 is recorded as 1.45 ± 0.15. Besides, the bioavailability in [9] was ~ 3%. Also, in [10], the “stability constant (log K) with iron” value is 28.0.

`O=C(O)CC(O)(CC(=O)O)C(=O)O` [citrate]: the “stability constant (log K) of the americium complex” value in series [11] was 8.6.

In the case of `O=[N+]([O-])O` [nitrate], the “affinity for americium (log K)” value in series [11] (ref Silva and OECD Nuclear Energy Agency., 1995) was 1.3.

“transferrin: plasma protein that binds about 30% of the total ^241Am”: the “stability constant (log K) of the americium complex” value in series [11] was 10.4.
